ChEMBL document CHEMBL4033712, “Synthesis and biological evaluation of new C-12(α/β)-(N-) sulfamoyl-phenylamino-14-deoxy-andrographolide derivatives as potent anti-cancer agents” (Bioorg Med Chem Lett, 2017)

Columns and labels:
Assay type in all cases: functional
CCRF-CEM = assay: Growth inhibition of human CCRF-CEM cells incubated for 48 hrs by sulforhodamine B assay
Outline: (§1)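 NCI-60 five-dose screen at 0.01, 0.1, 1, 10 and 100 µM, 48 h incubation, sulforhodamine B end point. GI50 (50% decrease in net growth), TGI (total growth inhibition) and LC50 (net 50% loss of initial cells) taken from log concentration versus % growth inhibition curves.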

HL-60(TB) = assay: Growth inhibition of human HL-60(TB) cells incubated for 48 hrs by sulforhodamine B assay; details: HL-60, 48 h
Outline: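 NCI-60 five-dose screen at 0.01, 0.1, 1, 10 and 100 µM for 48 h, sulforhodamine B read-out. GI50 taken from log concentration versus % growth inhibition curves as the concentration giving 50% decrease in net cell growth.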

K562 = assay: Growth inhibition of human K562 cells incubated for 48 hrs by sulforhodamine B assay; details: K562, 48 h; outline: as §1
MOLT-4 = assay: Growth inhibition of human MOLT4 cells incubated for 48 hrs by sulforhodamine B assay; details: MOLT-4, 48 h; outline: as §1
SR = assay: Growth inhibition of human SR cells incubated for 48 hrs by sulforhodamine B assay
Outline: (§2)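 NCI 60 human tumour cell line panel, five-dose study at 0.01, 0.1, 1, 10 and 100 µM, 48 h incubation. Sulforhodamine B protein-binding dye end point. GI50 (50% decrease in net cell growth), TGI (total growth inhibition) and LC50 (net 50% loss of initial cells) read from log concentration versus % growth inhibition curves.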

A549 = assay: Growth inhibition of human A549/ATCC cells incubated for 48 hrs by sulforhodamine B assay; details: A549, 48 h; outline: as §1
HOP-62 = assay: Growth inhibition of human HOP62 cells incubated for 48 hrs by sulforhodamine B assay; details: HOP-62, 48 h; outline: as §1
NCI-H226 = assay: Growth inhibition of human NCI-H226 cells incubated for 48 hrs by sulforhodamine B assay; details: NCI-H226, 48 h; outline: as §1
NCI-H460 = assay: Growth inhibition of human NCI-H460 cells incubated for 48 hrs by sulforhodamine B assay; details: NCI-H460, 48 h; outline: as §1
NCI-H522 = assay: Growth inhibition of human NCI-H522 cells incubated for 48 hrs by sulforhodamine B assay; details: NCI-H522, 48 h; outline: as §1
HCC 2998 = assay: Growth inhibition of human HCC2998 cells incubated for 48 hrs by sulforhodamine B assay; details: HCC 2998, 48 h; outline: as §1
HCT-116 = assay: Growth inhibition of human HCT116 cells incubated for 48 hrs by sulforhodamine B assay; details: HCT-116, 48 h; outline: as §1
SW-620 = assay: Growth inhibition of human SW620 cells incubated for 48 hrs by sulforhodamine B assay; details: SW-620, 48 h; outline: as §2
SF-295 = assay: Growth inhibition of human SF295 cells incubated for 48 hrs by sulforhodamine B assay; details: SF-295, 48 h; outline: as §2
SF-539 = assay: Growth inhibition of human SF539 cells incubated for 48 hrs by sulforhodamine B assay; details: SF-539, 48 h; outline: as §2
U-251 = assay: Growth inhibition of human U251 cells incubated for 48 hrs by sulforhodamine B assay; details: U-251, 48 h; outline: as §2
LOX IMVI = assay: Growth inhibition of human LOXIMVI cells incubated for 48 hrs by sulforhodamine B assay; outline: as §1
MDA-MB-435 = assay: Growth inhibition of human MDA-MB-435 cells incubated for 48 hrs by sulforhodamine B assay; details: MDA-MB-435, 48 h; outline: as §1
SK-MEL-2 = assay: Growth inhibition of human SK-MEL-2 cells incubated for 48 hrs by sulforhodamine B assay; details: SK-MEL-2, 48 h; outline: as §2
SK-MEL-28 = assay: Growth inhibition of human SK-MEL-28 cells incubated for 48 hrs by sulforhodamine B assay; details: SK-MEL-28, 48 h; outline: as §2
UACC-257 = assay: Growth inhibition of human UACC257 cells incubated for 48 hrs by sulforhodamine B assay; details: UACC-257, 48 h; outline: as §2
OVCAR-3 = assay: Growth inhibition of human OVCAR3 cells incubated for 48 hrs by sulforhodamine B assay; details: OVCAR-3, 48 h; outline: as §1
NCI/ADR-RES = assay: Growth inhibition of human NCI/ADR-RES cells incubated for 48 hrs by sulforhodamine B assay; outline: as §1
SK-OV-3 = assay: Growth inhibition of human SKOV3 cells incubated for 48 hrs by sulforhodamine B assay; details: SK-OV-3, 48 h; outline: as §2
CAKI-1 = assay: Growth inhibition of human Caki1 cells incubated for 48 hrs by sulforhodamine B assay; details: CAKI-1, 48 h; outline: as §1
DU-145 = assay: Growth inhibition of human DU145 cells incubated for 48 hrs by sulforhodamine B assay; details: DU-145, 48 h; outline: as §1
MCF7 = assay: Growth inhibition of human MCF7 cells incubated for 48 hrs by sulforhodamine B assay; details: MCF7, 48 h; outline: as §1
T47D = assay: Growth inhibition of human T47D cells incubated for 48 hrs by sulforhodamine B assay; outline: as §2
[1] = read-out: LC50 (the source's name)

SMILES: C=C1CC[C@@H]2[C@](C)(COC(C)=O)[C@H](OC(C)=O)CC[C@@]2(C)[C@H]1CC(Nc1ccc(S(=O)(=O)Nc2nccc(C)n2)cc1)C1=CCOC1=O (some centres undefined)
- GI50 (CCRF-CEM): 0.0073 µM
- TGI (CCRF-CEM): 3.09 µM
- CC50 (CCRF-CEM; [1]): > 100 µM
- GI50 (HL-60(TB)): 2.1 µM
- TGI (HL-60(TB)): 5.63 µM
- CC50 (HL-60(TB); [1]): > 100 µM
- GI50 (K562): 2.97 µM
- TGI (K562): 21.7 µM
- CC50 (K562; [1]): > 100 µM
- GI50 (MOLT-4): 3.22 µM
- TGI (MOLT-4): 17.9 µM
- CC50 (MOLT-4; [1]): > 100 µM
- GI50 (SR): 0.75 µM
- TGI (SR): > 100 µM
- CC50 (SR; [1]): > 100 µM
- GI50 (A549): 8.19 µM
- TGI (A549): 21.9 µM
- CC50 (A549; [1]): 52.2 µM
- GI50 (HOP-62): 10.3 µM
- TGI (HOP-62): 22.5 µM
- CC50 (HOP-62; [1]): 49.3 µM
- GI50 (NCI-H226): 2.33 µM
- TGI (NCI-H226): 5.91 µM
- CC50 (NCI-H226; [1]): > 100 µM
- GI50 (NCI-H460): 4.88 µM
- TGI (NCI-H460): 18.3 µM
- CC50 (NCI-H460; [1]): 53.9 µM
- GI50 (NCI-H522): 1.26 µM
- TGI (NCI-H522): 3.1 µM
- CC50 (NCI-H522; [1]): 7.62 µM
- GI50 (HCC 2998): 4.98 µM
- TGI (HCC 2998): 17.9 µM
- CC50 (HCC 2998; [1]): 48.1 µM
- GI50 (HCT-116): 1.6 µM
- TGI (HCT-116): 3.56 µM
- CC50 (HCT-116; [1]): 7.96 µM
- GI50 (SW-620): 1.6 µM
- TGI (SW-620): 3.68 µM
- CC50 (SW-620; [1]): 8.48 µM
- GI50 (SF-295): 12.4 µM
- TGI (SF-295): 25.6 µM
- CC50 (SF-295; [1]): 52.9 µM
- GI50 (SF-539): 2.07 µM
- TGI (SF-539): 4.73 µM
- CC50 (SF-539; [1]): 12.4 µM
- GI50 (U-251): 3.17 µM
- TGI (U-251): 10.7 µM
- CC50 (U-251; [1]): 33.3 µM
- GI50 (LOX IMVI): 1.53 µM
- TGI (LOX IMVI): 3.24 µM
- CC50 (LOX IMVI; [1]): 6.89 µM
- GI50 (MDA-MB-435): 2.92 µM
- TGI (MDA-MB-435): 10.4 µM
- CC50 (MDA-MB-435; [1]): 34.2 µM
- GI50 (SK-MEL-2): 6.01 µM
- TGI (SK-MEL-2): 20 µM
- CC50 (SK-MEL-2; [1]): 52.1 µM
- GI50 (SK-MEL-28): 2.83 µM
- LC50 (50% net cell kill) (SK-MEL-28): 36.3 µM
- TGI (SK-MEL-28): 10.1 µM
- GI50 (UACC-257): 4.8 µM
- TGI (UACC-257): 16.4 µM
- CC50 (UACC-257; [1]): 42.8 µM
- GI50 (OVCAR-3): 1.76 µM
- TGI (OVCAR-3): 3.36 µM
- CC50 (OVCAR-3; [1]): 6.43 µM
- GI50 (NCI/ADR-RES): 2.94 µM
- LC50 (concentration giving net 50% loss of initial cells) (NCI/ADR-RES): > 100 µM
- TGI (NCI/ADR-RES): 13.5 µM
- GI50 (SK-OV-3): 12.7 µM
- TGI (SK-OV-3): 25.3 µM
- CC50 (SK-OV-3; [1]): 50.3 µM
- GI50 (CAKI-1): 3.56 µM
- TGI (CAKI-1): 12.5 µM
- CC50 (CAKI-1; [1]): 35.5 µM
- GI50 (DU-145): 3.36 µM
- TGI (DU-145): 11.8 µM
- CC50 (DU-145; [1]): 34.9 µM
- GI50 (MCF7): 2.27 µM
- TGI (MCF7): 12.5 µM
- CC50 (MCF7; [1]): > 100 µM
- GI50 (T47D): 2.77 µM
- TGI (T47D): 8.33 µM
- CC50 (T47D; [1]): > 100 µM
